A selection: hits, their analogues and other compounds. The true share with any hit is near 11%.
S1P3 agonist: activates the human S1P3 receptor; Q99500; S1P3 NFAT-BLA reporter cells, agonism, FRET ratio; relative to 1 µM S1P, basal subtracted; activation, % at 4.5 µM; actives 0.1% (n = 60,000);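 active = activation above the screen-wide mean plus 3 SD, cut at about 4.5% in these data, passing the limit was not always enough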
Target sequence (Q99500 whole entry, looked up): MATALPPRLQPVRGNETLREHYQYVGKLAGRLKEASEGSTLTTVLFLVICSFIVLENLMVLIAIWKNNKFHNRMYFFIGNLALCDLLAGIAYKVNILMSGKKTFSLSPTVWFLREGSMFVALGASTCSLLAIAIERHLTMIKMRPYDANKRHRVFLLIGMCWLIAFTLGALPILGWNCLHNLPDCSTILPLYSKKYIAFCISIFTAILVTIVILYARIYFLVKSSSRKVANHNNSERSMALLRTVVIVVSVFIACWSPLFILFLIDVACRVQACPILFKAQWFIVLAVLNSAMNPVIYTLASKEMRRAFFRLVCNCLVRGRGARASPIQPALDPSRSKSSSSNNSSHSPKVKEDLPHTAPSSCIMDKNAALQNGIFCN
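Assay system: CHO cells stably expressing human S1P3, Gα16 and NFAT-β-lactamase reporter. Timing: overnight plating, 4 h compound 37 °C, 2 h substrate RT. Signal: β-lactamase FRET emission ratio 460/535 nm. Measure: percent activation versus median 1 µM S1P response, basal-subtracted, per plate. Repeats: primary screen single test, confirmation screen in triplicate.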
M1 antag: M1 muscarinic receptor (rat) antagonism. P08482. CHO-M1 cells, Fluo-4 calcium, ACh EC80 antagonist mode; stronger effect = lower value. B-score at 10 µM. actives 3.4% (n = 64,000). AID 628;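 active = calcium fluorescence response, raw or row-and-column corrected B-score, differing from the plate sample mean either way at a set confidence level, mostly lower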
M1 ag: activates the M1 muscarinic receptor | CHO-M1 cells, Fluo-4 calcium fluorescence, agonist mode; stronger effect = higher value | B-score at 10 µM | actives 3% (n = 64,000);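 active = fluorescence rise, raw or as B-score row- and column-corrected plate score, outside the 99.7% band of its plate's samples, either direction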
S1P1 ag pot: activates or potentiates agonism at human S1P1 receptor; P21453; S1P1 CRE-bla cells, forskolin, beta-lactamase FRET, potentiator mode; S1P1 agonist co-added at EC20, 2 nM; 100% = saturating reference agonist, 0% = basal; activation, % at 9.5 µM; actives 0.57% (n = 56,000);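 active = activation above a cutoff set at the mean activation of all tested compounds plus 3 SD, cut at about 54% in these data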;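 also: forskolin at 4 µM as EC80 and the EC20 agonist is SEW2871; 100% = SEW2871 at its EC100 plus forskolin at EC80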
D1 allo mod: allosteric modulators of human D1 dopamine receptor. P21728. HEK293 D1, CRE-luciferase, dopamine EC30 potentiation; actives deviate in either direction. B-score at 10 µM. actives 5.9% (n = 58,000). AID 641;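 active = luminescence count or its row- and column-corrected plate score outside the 99.7% band of the plate's sample wells, on either side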
Numbers without * were called inactive; / = no result given.

SMILES	S1P3 agonist	M1 antag	M1 ag	S1P1 ag pot	D1 allo mod
CCC(CO)Nc1ncnc2c1cnn2-c1ccc(Cl)cc1 (stereo not given)	-1	-0.71	1.5	0	-5.7*
O=C(Nc1ccccn1)C(NS(=O)(=O)c1cccc2nsnc12)c1ccccc1 (stereo not given)	1	-1.5	-1.2	-5	-0.39
O=C(c1cc2ccccc2o1)N1CCN=C1SCc1cccnc1	0	-0.1	-0.87	10	-1.8*
COc1ccc(NS(=O)(=O)c2ccc3c(c2)Cc2ccccc2-3)cn1	0	-0.74	-0.42	/	-1.2
O=C(c1cc2ccccc2oc1=O)N(Cc1ccco1)CC1CCCO1 (stereo not given)	-2	0.26	-0.59	-8	0.15
O=C(CCCSc1nc2ccccc2[nH]1)NC1=NCCS1	/	1.7*	1.3	/	/
COc1ccc(CCNC(=O)CSc2nc(N)c3c(C)c(C)oc3n2)cc1OC	0	-0.4	-0.19	-18	3.4
O=C1CC(N2CCN(S(=O)(=O)c3cccc(C(F)(F)F)c3)CC2)C(=O)N1Cc1ccccc1 (stereo not given)	-1	-0.58	0.068	9	-0.72
Cc1cc(C(=O)CSc2nn(-c3ccccc3)c(=S)s2)c(C)n1Cc1ccco1	/	0.019	-0.29	/	-4.7*
CCCCCn1c(N2CCOCC2)nc2c1c(=O)n(CC(N)=O)c(=O)n2C	-1	1.2	1	1	0.029
COC(=O)c1cc(CSc2nnc(-c3ccccc3)c(-c3ccccc3)n2)oc1C	4	-0.012	-0.027	96*	-0.2
CCn1c(SCC(=O)c2cc(OC)ccc2OC)nc2c1c(=O)n(C)c(=O)n2C	-1	0.63	0.51	-19	4.9*
Fc1cccc(-c2cc3nc4c(c(N5CCN(c6cnccn6)CC5)n3n2)CCCC4)c1	-1	0.0026	14*	-9	0.3
Cc1cccc(NC(=O)C2CCCN2S(=O)(=O)c2cccc3cccnc23)c1 (stereo not given)	0	0.74*	0.72	3	0.72
N#CCCCCN1c2cccc3cccc(c23)S1(=O)=O	0	0.27	-0.52	5	0.0081
CCOC(=O)c1[nH]c2ccc(OC)cc2c1NC(C)=O	-1	-0.39	0.75	14	-0.25
CC1CCc2nc(NC(=O)CSc3nc4ccccc4o3)sc2C1 (stereo not given)	0	1.1	-0.043	76*	-1.8
CCOC(=O)c1c(C)oc2cc(Br)c(OC(=O)N3CCOCC3)cc12	-2	0.3	2.2	7	/
CCc1ccc(NC(=O)CSc2nnc(-c3ccccn3)n2C)cc1	0	-0.089	0.17	-18	-0.04
C=CCOc1ccccc1/C=c1\sc2nc(-c3oc4ccccc4c3C)nn2c1=O	-1	-0.28	5.2*	/	-0.055
CCN(CC)c1ncnc2sc(C(=O)N3CCN(c4ccccc4)CC3)c(C)c12	-1	1.5	-0.13	2	-1
CC1CC=C2C(C#N)=C(N)C(C#N)(C#N)C(c3cccs3)C2C1 (stereo not given)	/	1.1	12*	/	-3
O=C(CCCCn1c(=O)c2ccccc2n(CC(=O)Nc2ccc(F)cc2)c1=O)NCc1ccco1	-3	-0.047	1.2	1	1.3
CCCC(=O)Nc1cc(Cl)ccc1N1CCN(C(=O)CC)CC1	0	0.89	0.35	-13	-0.52
CC(C)(C)S(=O)(=O)c1c(C(=O)O)cccc1C(=O)O	-1	0.049	-0.63	13	0.11
SMILES	S1P3 agonist	M1 antag	M1 ag	S1P1 ag pot	D1 allo mod
O=C(Nc1ccc(S(=O)(=O)NCc2ccco2)cc1)c1ccc2ccccc2n1	0	-0.33	1.5	96*	0.13
CCC(=O)N1CCN(c2ccc(NC(=O)c3ccc4c(c3)OCO4)cc2)CC1	0	-1	0.19	14	-0.34
Cc1ccc(CNC(=O)C2CCCN(c3nc4ccccc4o3)C2)cc1 (stereo not given)	-2	0.32	-0.72	-11	0.65
CC1(c2ccc(OC(F)F)cc2)NC(=O)N(CC(=O)Nc2ccc3c(c2)OCO3)C1=O (stereo not given)	-1	0.25	23*	-12	0.8
CCN1CCN(c2ccc(NC(=O)Cc3ccccc3)cc2)CC1	-2	-0.3	0.67	-17	-4.7*
Cc1ccc(-c2noc(CSc3nnnn3C3CCCCC3)n2)cc1	-2	-2	0.18	23	/
COc1ccc(C)cc1NC(=O)c1cnc2scc(C)n2c1=O	0	0.43	-0.68	-23	-0.6
O=C(Cn1c(-c2ccccc2)noc1=O)NCc1ccccc1	0	-0.077	0.19	-2	-0.0061
CSc1nc2ccc(NS(=O)(=O)c3ccc4c(c3)OCCO4)cc2s1	/	-1.9	1.4	/	-0.53
COC(=O)c1ccccc1NC(=O)C1CCCN(S(=O)(=O)c2ccccc2)C1 (stereo not given)	0	-0.092	0.99	/	-0.13
COc1cc(OC)c(S(=O)(=O)N2CCCCC2)cc1S(=O)(=O)N1CCCCC1	0	0.35	0.51	-7	-0.61
CCOC(=O)C1CCCN(C/C(O)=C(\C#N)c2nc(-c3ccccc3)cs2)C1 (stereo not given)	0	-0.21	11*	6	-0.13
Cc1sc2nc(CN(C(=O)c3cccs3)C3CCCC3)[nH]c(=O)c2c1C	0	1.9*	0.66	6	0.095
Cc1cc(C(=O)COC(=O)c2n[nH]c3ccccc23)c(C)n1C	0	-0.11	-0.94	32	/
Cc1ccc(-c2nc(-c3ccccn3)no2)cc1Cl	-1	-0.11	-0.56	34	-4.4*
Cc1oc(-c2ccc3c(c2)OCCO3)cc1C(=O)NC(CCC(=O)O)C(=O)O (stereo not given)	1	0.99	-0.21	-4	-0.95
COc1ccc(-c2nc3ncccn3c2Nc2ccc3c(c2)OCCO3)cc1	/	1.1	-1.4	/	0.48
COc1ccc(C2NC3=C(CCCC3)C(C#N)(C#N)C2(C#N)C#N)cc1 (stereo not given)	0	-0.23	0.19	-15	0.14
CC1CCN(C(=O)CSc2nc3c(cnn3-c3ccccc3)c(=O)[nH]2)CC1	0	0.01	0.55	-13	2
O=C(CSc1nc2ccccc2o1)Nc1ccc(N2CCOCC2)c(Cl)c1	-2	0.83	-0.88	119*	-0.37
Cn1c(CN2CCCCC2)nc2cc(NS(=O)(=O)c3ccc(Cl)cc3)ccc21	-1	-0.86	-1.6	/	0.52
CCC(Oc1ccc2c(c1)C(=O)CC(C)(C)O2)C(=O)NCCN1CCCCCC1 (stereo not given)	0	-0.38	0.14	10	-0.91
O=C(Cn1c(C(=O)NCCCN2CCOCC2)cc2sccc21)c1ccccc1	/	-1.5	-0.036	/	/
CCOC(=O)C(C(=O)OCC)c1cc(Br)c2noc3c2c1C(=O)c1ccccc1-3	/	-0.76	788*	/	-1
COc1ccc(-c2oc3ncnc(NCCN4CCOCC4)c3c2-c2ccc(OC)cc2)cc1	-1	0.019	0.75	-16	0.047
CCc1cc(=O)oc2cc(OC(C)C(=O)O)c(Cl)cc12 (stereo not given)	0	/	/	-48	-4.2*
CCCc1ccc(Oc2cn[nH]c2-c2ccc(O)c(C)c2O)cc1	-2	0.023	-1.9	58*	0.0031
c1cc(CNc2ccc3c(c2)OCCO3)ccn1	0	0.031	-0.0052	-4	-0.16
O=C1OCCC1N1C(=O)c2ccccc2S1(=O)=O (stereo not given)	0	-0.7	-0.48	-3	-4.3*

From PubChem BioAssay
